Assay results taken from ChEMBL document CHEMBL4513216, “Probing the Open Global Health Chemical Diversity Library for Multistage-Active Starting Points for Next-Generation Antimalarials” (ACS Infect Dis, 2020).

Assay: Toxicity liver stage against HepG2, at 10uM
Format: cell-based
Set-up: test concentration 10 uM, cell line HepG2-A16-CD81EGFP
Conditions: human, HepG2-A16-CD81EGFP cells; read-out: INHIBITION
In short: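 Uninfected HepG2-A16-CD81EGFP cells, 3 × 10^3 per well, 1536-well, plated on prespotted compound at 10 μM final, parasite-free screening media added to match infected plates; puromycin 10 μM positive, DMSO 0.5% negative; run in parallel with 48 h PbLuc assay at 37 °C, 5% CO2; viability by CellTiter-Glo luminescence, normalized to controls.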

SMILES | cytotoxicity at 10 µM
CCC1(C)Cc2ccccc2-c2nc(NCCO)nc(O)c21 (stereo unspecified) | 4.1%
CC(C)(C)c1coc([C@@H]2COCCN2Cc2ncc[nH]2)n1 | 2.61%
CC(=O)N1CC=C(n2c(=O)[nH]c3ccccc32)CC1 | 1.73%
Cc1cc(=O)[nH]c(-n2nc(-c3cccs3)cc2N)n1 | 4.57%
CC(C)CN1C[C@@H]2C(=O)NC3(CCN(C(=O)c4cccnc4)CC3)[C@@H]2C1 | 5.53%
O=C(c1cc(F)cc(F)c1)N1C[C@H]2CNC[C@H]2C1 | 2.91%
Cc1noc(C)c1CN1CCOC2(CCCN(c3ccccn3)C2)C1 (stereo unspecified) | 11.6%
O=C(NC1CC1)[C@H]1CC[C@@H]2[C@@H](CCN2Cc2ccsc2)O1 | 1.42%
Cn1nnc2c1C(COCC1CC1)CN(C(=O)Cc1cccs1)C2 (stereo unspecified) | 3.88%
CC(C)N(C)[C@@H]1CCN(C(=O)[C@H]2CCCO2)[C@H]1Cc1cnn(C)c1 | 0.428%
CN(Cc1cn2c(n1)CN(C(N)=O)CC2)Cc1ccco1 | -5.67%
COc1ccc(C2=C(C)C(N3CCc4ccccc4C3)=NS2(=O)=O)cc1 | -6.34%
CN(C)S(=O)(=O)N1CCC(Oc2cnccn2)CC1 | 1.65%
CSc1ncn(-c2nc(N(C)C)nc(N(C)C)n2)n1 | -3.54%
Cc1ccc(NC(=O)C(C)n2ccc(C(F)(F)F)n2)nc1 (stereo unspecified) | 9.6%
Cc1nn(C)c(C)c1CN1CCNCC1 | 4.68%
CCn1cc(Cl)c(C(=O)Nc2ccc3c(c2)C(C)(C)C(=O)N3C)n1 | 9.21%
Cc1cc(=O)n(CC(=O)NCC2CCCO2)c(-c2ccccc2)n1 (stereo unspecified) | -14.6%
COc1ccc(OCCc2nnc(NC(C)=O)s2)cc1 | 0.0869%
Nc1nccc(C2CN(Cc3ccc(-c4ccccc4C(=O)O)o3)C2)n1 | 5%
O=C(O)c1cccc(CN2CCCC(c3ccn[nH]3)C2)c1 (stereo unspecified) | 3.98%
O=C(CC1CCN(c2cccnn2)CC1)Nc1cccnc1 | 3.72%
CN1CCN(C(=O)c2ccccc2)CC(Cc2cc(N(C)C)ncn2)C1 (stereo unspecified) | 2%

SMILES | cytotoxicity at 10 µM
COCC(=O)N1C[C@@H](c2cccc(F)c2)[C@H]2[C@H]1CCCCCN2C(C)=O | 4.22%
Cc1nn(C)c(C)c1-c1cnc(CC2CCNCC2)cn1 | -13.7%
CC(C)N1CCCC(CNC(=O)Cc2csc(-c3cccnc3)n2)C1 (stereo unspecified) | -51.5%
Cn1cc(S(=O)(=O)N2CCCC(Cn3cncn3)C2)cn1 (stereo unspecified) | 2%
CSCC(=O)NC(Cc1ccc(C)cc1)c1ccccn1 (stereo unspecified) | 1.23%
CCCN1CCC(NCc2cccc(CN3CCOC(C)C3)c2)CC1 (stereo unspecified) | -13%
CN(C)c1ncccc1NC(=O)COCC1CC1 | -4.69%
CCC(=O)N(c1ccc(C(=O)OC)cc1C)C(C)C | 0.814%
Cc1csc(C2(NCCC(=O)N3CCOCC3)CCCC2)n1 | -11.4%
CN1CCN(C2CCN(C(C(N)=O)c3ccccc3)CC2)C1=O (stereo unspecified) | -4.29%
Cc1ccc(CNC(=O)N2CCN(C(C)c3cccnc3)CC2)cn1 (stereo unspecified) | -2.11%
COc1cc(CNC(=O)Nc2nnc(C(F)(F)F)s2)ccc1O | -2.83%
CCOC(=O)c1ccc(CNC(=O)c2ccncc2Cl)o1 | 6.93%
Cc1cc(C(=O)N(C)C(C)CC(C)C)on1 (stereo unspecified) | -4.6%
CNC(=O)CSC(C)c1ccc(Br)cc1 (stereo unspecified) | -5.71%
CC(NC(=O)C1=NN(C)C(=O)CC1)c1ccc(Cl)cc1 (stereo unspecified) | -20.7%
COC(C)C(=O)Nc1cc(C(=O)N2CCSCC2)ccc1C (stereo unspecified) | 6.83%
CS(=O)(=O)NC1CCCN(C(=O)Nc2cccnc2N2CCCC2)C1 (stereo unspecified) | -131%
CC(C)c1nnc2n1CCN(C(=O)c1cn(-c3ccccc3)nn1)C2 | -144%
N#Cc1ccc(N2CCC(NS(=O)(=O)c3cccs3)CC2)c(F)c1 | 20.5%
Cc1cc(C)n(CC2CCCCN2C(=O)c2ccc3[nH]nnc3c2)n1 (stereo unspecified) | 2.52%
COc1c(C2CCCN2C(=O)c2cc(C3CC3)on2)c(C)nn1C (stereo unspecified) | -2.87%
Cc1ccc(N2CCCC(NC(=O)C(C)(C)C#N)C2=O)cc1 (stereo unspecified) | -2.42%

SMILES | cytotoxicity at 10 µM
Cc1ccc(S(=O)(=O)NC(=O)C2(c3ccccc3)CCC2)c(C)c1 | 13.5%
Cc1ccc(S(=O)(=O)N(CCO)C2CC2)cc1N(C)C | -8.91%
CC(C)C(Sc1ccccc1)C(=O)N(C)Cc1nnc2n1CCC2 (stereo unspecified) | -12.5%
CC(=O)N1CCN(C(=O)CCc2cc(Br)cs2)CC1 | -9.74%
COC(=O)N1CCCN(C(=O)NC2CCc3ccccc3C2)CC1 (stereo unspecified) | -1.14%
O=C(COc1cccc(Br)c1)N1CCN(c2nccs2)CC1 | -1.53%
Cc1ncsc1C(=O)N1CCCC(c2noc(C(C)C)n2)C1 (stereo unspecified) | -2.04%
COCCN(Cc1ccc(F)cc1Cl)C(=O)c1ccncc1 | -5.69%
COCc1cncc2c1CCN(C(=O)c1cscn1)C2 | -104%
CC(C)CN1C[C@@H]2CN(c3cnccn3)C[C@@H]2C1=O | -91.6%
CS(=O)(=O)NC[C@]12COC[C@H]1CN(C(=O)N1CCCC1)C2 | -109%
Cc1nccc(NCc2cc3n(n2)CCCN(C(=O)C2CCC2)C3)n1 | -128%
Cn1cc(CN(C(=O)c2ccc(O)c(Cl)c2)C2CC2)cn1 | 5.17%
OCC1(O)CCCN(Cc2nnc(-c3ccccc3)o2)CC1 (stereo unspecified) | -3.69%
O=C(O)c1ccnc(-c2ccnc(COc3ccc(Cl)cc3)n2)c1 | -6.67%
Cc1ncsc1C(=O)N[C@@H](Cc1ccccc1)C(N)=O | -44.9%
CN1CCCC2(CCN(C(=O)Cn3ncc4ccccc4c3=O)C2)C1=O (stereo unspecified) | 1.57%
CC(Nc1nccc(CCC(F)(F)F)n1)c1nc(-c2ccccn2)no1 (stereo unspecified) | -6.43%
COc1cccc(S(=O)(=O)N2C[C@@H](N(C)C)[C@H](C(C)C)C2)c1 | -51.2%
COCC1(NC(=O)C(c2ccc(F)cc2)N(C)C)CCCC1 (stereo unspecified) | -44.9%
CC(C)N1CCC(N2CCCC(C(=O)NCC3(O)CCCCC3)C2)CC1 (stereo unspecified) | 2.59%
c1nc(N2CCCC2)ncc1CN1CCCC(CN2CCCCC2)C1 (stereo unspecified) | -5.45%
COCCn1ccnc1C1CCCN(c2cnccn2)C1 (stereo unspecified) | 3.23%

SMILES | cytotoxicity at 10 µM
CCCn1cc(C(=O)NC(C(=O)O)c2ccccc2C(F)(F)F)c(C)n1 (stereo unspecified) | -50.2%
O=C(NCCCn1cccn1)C1CCC(=O)N(CC2CCCCC2)C1 (stereo unspecified) | -0.312%
O=C1CC2(CCN(Cc3ccc(-c4ccccc4)s3)C2)C(=O)N1 (stereo unspecified) | -0.745%
Cc1cc(CN2CC3(CCN(C(=O)C4CC4)CC3)CC2C(=O)O)oc1C (stereo unspecified) | 1.1%
CC(C)c1cc(N2CCCC3(CCN(C)C3)C2)ncn1 (stereo unspecified) | -7.36%
NC(=O)CN1CC2(CCC1=O)CCN(Cc1cc(F)ccc1Cl)CC2 | 18.6%
CC(C)N1CCC(Cc2cc(-c3cccc(C(=O)O)c3)ncn2)C1 (stereo unspecified) | 3.01%
C[C@]1(O)CCN(Cc2cncs2)C[C@@H]1Oc1cccc(F)c1 | 6.06%
CC(C)c1nc(C2CCCN2Cc2ccon2)no1 (stereo unspecified) | -3.5%
Cc1cccc(C(=O)NCc2ccccc2)n1 | -4.83%
CC(C)C(Sc1nnnn1C1CC1)C(=O)NCc1ccccc1 (stereo unspecified) | -3.46%
Cc1oc(C(=O)O)cc1S(=O)(=O)Nc1cc(F)ccc1F | -7.66%
Cc1ncc2c(n1)CN(Cc1nc(-c3ccsc3)no1)CC2 | -1.33%
CC1CN(CC(=O)N2CCOCC2)CCN1Cc1nccn1C (stereo unspecified) | -15.6%
CC(Cc1ccco1)NC(=O)Nc1ccc(N2CCCC2)nc1 (stereo unspecified) | -3.31%
Cc1cnn(CC2CN(CCc3ccccn3)CCO2)c1 (stereo unspecified) | -4.98%
Cc1ccc(-c2nc(CN3CCCCC3Cn3cncn3)no2)cc1 (stereo unspecified) | -0.403%
COc1cccc(C(=O)N2CCC(Nc3ccc(C)nn3)CC2)c1 | -2.24%
Cn1ncc2c(NCC3CCCN3c3cccnn3)ncnc21 (stereo unspecified) | -11.9%
CC(C)c1nc(CN2CCN(CC(O)c3ccccc3)CC2)no1 (stereo unspecified) | -3.6%
O=C(c1cnc(-c2cccs2)s1)N1CCCC(n2ccnc2)C1 (stereo unspecified) | -12.8%
COc1c(CNC2CCc3cc(C)ccc32)c(C)nn1C (stereo unspecified) | -0.0225%
O=C(c1ccc2c(c1)COC2)N1CCCN(Cc2cscn2)CC1 | 0.0102%

SMILES | cytotoxicity at 10 µM
Cn1ccnc1CN1CCN(CC(O)c2cc(F)ccc2F)CC1 (stereo unspecified) | -13.8%
O=C(CCc1ccccn1)N1CCCN(C(=O)CC2CCCC2)CC1 | -0.546%
CCOc1ccc(CC(CNC(=O)c2ccc(C)s2)C(N)=O)cc1 (stereo unspecified) | -3.85%
Cc1cnc(CN2CCOC(CN(C)c3cccnn3)C2)cn1 (stereo unspecified) | 3.64%
Cc1cc(C(=O)N2CCC(Nc3cccnn3)CC2)no1 | -0.0225%
Cc1nn(C)c(C)c1C1CCCN1Cc1nc(C2CC2)no1 (stereo unspecified) | -6.68%
CCc1nc(CN(C)C2CCN(CCS(C)(=O)=O)C2)no1 (stereo unspecified) | 4.45%
COc1cc(C(=O)N2CCCS2(=O)=O)cc(Cl)c1OC | 2.31%
CCc1nc(C2CCCN(C(=O)c3ccc4[nH]nnc4c3)C2)no1 (stereo unspecified) | 2.67%
OCC1CCC2(CC1)CN(Cc1ccccn1)Cc1ccccc1O2 (stereo unspecified) | 5.35%
CC(C)N(C)Cc1cnc2n1CCN(Cc1ccsc1)C2 | 1.96%
c1cc(CN2CCc3ncc(CN4CCCCC4)n3CC2)cs1 | -5.21%
O=C1[C@@H]2CN(Cc3ccccn3)C[C@H]2CCN1c1cncnc1 | -115%
CC(C)Nc1nc2c(cc1C(=O)O)CCN(Cc1ccsc1)CC2 | 0.676%
COc1ccc(CN2CCC3(CC(=O)N(c4cccc(F)c4)C3)C2)cc1 (stereo unspecified) | -137%
O=C(NCC1CCOCC1)[C@@H]1C[C@@H]2[C@@H](CCN2Cc2nccs2)O1 | 0.11%
COCC1CN(Cc2ccc(C)s2)Cc2nnn(C)c21 (stereo unspecified) | 5.17%
CN(C)[C@@H]1CCN(C(=O)NC2CCCC2)[C@H]1Cc1cnn(C)c1 | -0.336%
NC(=O)NCC(=O)N1C[C@@H]2CC[C@H]1CN(C1Cc3ccccc3C1)C2 | 15.3%
